Measured values published in ChEMBL document CHEMBL1157337, “Interference by naturally occurring fatty acids in a noncellular enzyme-based aromatase bioassay” (J Nat Prod, 2006).

Experiments:
Aromatase [1] = target: T1, Aromatase (Homo sapiens, UniProt P11511); test: Inhibition of aromatase in human placental microsomes at 20 ug/ml by radiometric method relative to control; design: species or system Placenta; scale not given: the % may be the effect or the level left; conditions: read-out: Activity
T1 sequence (P11511 whole entry): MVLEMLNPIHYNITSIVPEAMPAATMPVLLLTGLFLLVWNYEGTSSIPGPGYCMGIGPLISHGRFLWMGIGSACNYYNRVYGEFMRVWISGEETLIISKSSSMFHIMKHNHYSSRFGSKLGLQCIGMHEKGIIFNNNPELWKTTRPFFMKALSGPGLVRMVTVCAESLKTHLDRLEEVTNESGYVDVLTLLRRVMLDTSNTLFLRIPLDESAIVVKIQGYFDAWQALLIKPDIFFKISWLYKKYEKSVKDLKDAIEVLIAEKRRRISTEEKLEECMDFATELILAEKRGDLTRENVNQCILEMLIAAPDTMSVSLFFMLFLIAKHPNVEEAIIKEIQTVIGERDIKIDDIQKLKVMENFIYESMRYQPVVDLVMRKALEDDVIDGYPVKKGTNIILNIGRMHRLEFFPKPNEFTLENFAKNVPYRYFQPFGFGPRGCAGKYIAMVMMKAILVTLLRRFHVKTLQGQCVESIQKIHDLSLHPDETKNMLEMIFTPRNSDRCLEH
How it was run: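 Human term placental microsomes (50 µg) with sample at 20 µg/mL, 100 nM [1β-3H]androstenedione, 0.1 M K phosphate pH 7.0, 5% propylene glycol, NADPH-regenerating system; 37 °C, 15 min, CHCl3 quench and extraction; aqueous 3H2O counted; triplicate.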

Aromatase [2] = target: T1, Aromatase; test: Inhibition of aromatase in human placental microsomes by radiometric method; design: species or system Placenta
How it was run: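 Placental microsomal aromatase (50 µg), 100 nM [1β-3H]androstenedione, pH 7.0 phosphate buffer, 5% propylene glycol, NADPH-regenerating system, 37 °C for 15 min; 3H2O in the aqueous phase counted after CHCl3 extraction, boiled-enzyme background. Eight inhibitor concentrations spanning 1–100 µM; IC50 by nonlinear regression.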

Aromatase [3] = target: T1, Aromatase; test: Inhibition of aromatase in human SKBR3 cells at 100 uM relative to control; type: cell-based; design: scale not given: the % may be the effect or the level left; conditions: SK-BR-3, human; read-out: Activity
How it was run: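 Test agents at 100 µM on aromatase-overexpressing SK-BR-3 cells in T-25 flasks, serum-free DMEM/F12 with albumin/transferrin/insulin, triplicate, 24 h exposure (0.1% DMSO negative control, 10 nM letrozole positive control). Medium replaced with 50 nM androstenedione plus 2 µCi [1β-3H]androstenedione, 6 h; released 3H2O scintillation-counted, corrected for blanks and DNA-based cell count; percent control activity.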

Aromatase [4] = target: T1, Aromatase; test: Inhibition of aromatase in human SKBR3 cells at 10 nM relative to control; type: cell-based; design: scale not given: the % may be the effect or the level left; conditions: SK-BR-3, human; read-out: Activity
How it was run: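 SK-BR-3 human breast cancer cells (aromatase-overexpressing), grown subconfluent in T-25 flasks, medium switched to serum-free DMEM/F12 with albumin, transferrin, insulin; treated in triplicate 24 h (0.1% DMSO negative control). Then 50 nM androstenedione plus 2 µCi [1β-3H]androstenedione for 6 h; 3H2O counted after TCA, CHCl3 and charcoal cleanup; normalized to DNA-determined cell number, expressed as percent control activity.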

Row | Compound | activity at 20 µg/mL (Aromatase [1]) [%] | IC50 (Aromatase [2]) [µM] | activity at 100 µM (Aromatase [3]) [%] | activity at 0.01 µM (Aromatase [4]) [%]
1 | CCCCC/C=C\C/C=C\C/C=C\C/C=C\CCCC(=O)O [ARACHIDONIC ACID] | 11.5 | 28.2 | 147 | –
2 | CC/C=C\C/C=C\C/C=C\C/C=C\C/C=C\C/C=C\CCC(=O)O [DOCONEXENT] | 12.4 | 33.2 | 98.2 | –
3 | CC/C=C\C/C=C\C/C=C\C/C=C\C/C=C\CCCCCC(=O)O [DOCOSAPENTAENOIC ACID] | 15.7 | 16.8 | 94.4 | –
4 | CC/C=C\C/C=C\C/C=C\C/C=C\C/C=C\CCCC(=O)O [ICOSAPENT] | 30.2 | 53.2 | 138 | –
5 | N#Cc1ccc(C(c2ccc(C#N)cc2)n2cncn2)cc1 [LETROZOLE] | – | – | – | 3.9
6 | CCCCC/C=C\C/C=C\CCCCCCCC(=O)O [LINOLEIC ACID] | 22.5 | 48 | 148 | –
7 | CC/C=C\C/C=C\C/C=C\CCCCCCCC(=O)O [LINOLENIC ACID] | 49.5 | 44.2 | 92.8 | –
8 | CCCCCCCCCCCCCC(=O)O [MYRISTIC ACID] | 66.7 | – | – | –
9 | CCCCCCCC/C=C\CCCCCCCC(=O)O [OLEIC ACID] | 19.5 | 32.7 | 99.3 | –
10 | CCCCCCCCCCCCCCCC(=O)O [PALMITIC ACID] | 83.2 | – | – | –
11 | CCCCCCCCCCCCCCC(=O)O [PENTADECANOIC ACID] | 76.2 | – | – | –
12 | CCCCCCCCCCCCCCCCCC(=O)O [STEARIC ACID] | 89.4 | – | – | –
